Results published in ChEMBL document CHEMBL1124958 (J Med Chem, 1990).

Columns and labels:
[1] = target: Serotonin 2 (5-HT2) receptor (Mus musculus) (UniProt Q02152+P34968+P35363); assay: Hill number was determined for inhibition of [3H]ketanserin binding to 5-hydroxytryptamine 2 receptor in mouse cerebral cortex; format: tissue-based
Procedure, shortened: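 Hill numbers taken from seven-point inhibition curves of 0.15 nM [3H]ketanserin binding to washed mouse cortical membranes in 50 mM Tris-HCl pH 7.4, incubated 15 min at 37 °C. Nonspecific binding set with 1 μM methysergide; bound radioligand collected by filtration and counted.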

[2] = target: T1, Serotonin 2 (5-HT2) receptor (Mus musculus, UniProt Q02152+P34968+P35363); assay: Inhibitory activity towards 5-hydroxytryptamine 2 receptor by the displacement of [3H]ketanserin in mouse cerebral cortex; format: tissue-based
Procedure, shortened: (§1)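 BALB/cBy mouse cerebral cortex, homogenized in 0.25 M sucrose; 1000g supernatant pelleted at 35000g and washed in 50 mM Tris-HCl pH 7.4. Nonspecific binding defined with 1 μM methysergide. Filtration on GF/B, scintillation counting. IC50 from computer fit of seven-point curves, averaged over 2–5 determinations.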

[3] = target: T2, 5-hydroxytryptamine receptor 1A (Mus musculus) (UniProt Q64264); assay: Hill number was determined for inhibition of [3H]8-OH-DPAT binding to 5-hydroxytryptamine 1A receptor in mouse hippocampus; format: tissue-based
T2 sequence (whole entry): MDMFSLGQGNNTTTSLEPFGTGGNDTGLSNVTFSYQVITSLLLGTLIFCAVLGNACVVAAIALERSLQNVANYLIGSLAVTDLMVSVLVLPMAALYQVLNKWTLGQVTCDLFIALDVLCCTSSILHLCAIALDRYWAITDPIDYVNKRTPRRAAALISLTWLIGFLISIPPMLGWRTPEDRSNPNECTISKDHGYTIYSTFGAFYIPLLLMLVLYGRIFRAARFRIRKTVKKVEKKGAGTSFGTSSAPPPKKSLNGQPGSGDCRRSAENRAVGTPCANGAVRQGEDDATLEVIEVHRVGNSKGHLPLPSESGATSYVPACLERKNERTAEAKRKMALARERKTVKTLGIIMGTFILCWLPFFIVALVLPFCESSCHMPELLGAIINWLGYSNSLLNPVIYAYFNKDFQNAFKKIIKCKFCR

[4] = target: T1, Serotonin 2 (5-HT2) receptor; assay: Binding affinity towards 5-hydroxytryptamine 2 receptor by the displacement of [3H]-ketanserin in mouse cerebral cortex; format: tissue-based; procedure, shortened: as §1
[5] = target: T3, 5-hydroxytryptamine receptor 1A (Mus musculus, UniProt Q64264); assay: Binding affinity towards 5-hydroxytryptamine 1A receptor by the displacement of [3H]8-OH-DPAT in mouse hippocampus; format: tissue-based
T3 sequence (Q64264 whole entry): T2 sequence (whole entry)
Procedure, shortened: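 Membranes incubated in triplicate with 1.2 nM [3H]8-OH-DPAT plus varying analogue concentrations, 30 min at 23 °C, 0.5 mL final volume. Filtered on PEI-pretreated GF/B; scintillation counting. IC50 derived from seven-point inhibition curves.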

[6] = target: T3, 5-hydroxytryptamine receptor 1A; assay: Inhibitory activity towards 5-hydroxytryptamine 1A receptor by the displacement of [3H]8-OH-DPAT in mouse hippocampus; format: tissue-based
[7] = target: T2, 5-hydroxytryptamine receptor 1A (Mus musculus); conditions: Hippocampus
Mus musculus [8] = organism: Mus musculus; assay: Hill number was determined for inhibition of [3H]8-OH-DPAT binding in mouse hippocampus; format: functional
Procedure, shortened: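 Triplicate incubations ran 30 min at 23 °C with 1.2 nM [3H]8-OH-DPAT over varying analogue concentrations, followed by filtration on polyethylenimine-treated GF/B filters and scintillation counting. Inhibition curves had seven points.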

Mus musculus [9] = organism: Mus musculus; assay: Hill number was determined for inhibition of [3H]ketanserin binding in mouse cerebral cortex; format: tissue-based
Procedure, shortened: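 Cerebral cortex from adult BALB/cBy mice was homogenised in ice-cold 0.25 M sucrose pH 7.4. The 1000g supernatant was washed at 35000g in 50 mM Tris-HCl pH 7.4. Triplicate incubations ran 15 min at 37 °C with 0.15 nM [3H]ketanserin and varying analogue concentrations, final 2 mL. Nonspecific binding was set with 1 μM methysergide, and bound ligand was filtered on GF/B and counted by scintillation. Inhibition curves had seven points.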

Sequence of Serotonin 2 (5-HT2) receptor (Mus musculus) (P34968 whole entry, looked up): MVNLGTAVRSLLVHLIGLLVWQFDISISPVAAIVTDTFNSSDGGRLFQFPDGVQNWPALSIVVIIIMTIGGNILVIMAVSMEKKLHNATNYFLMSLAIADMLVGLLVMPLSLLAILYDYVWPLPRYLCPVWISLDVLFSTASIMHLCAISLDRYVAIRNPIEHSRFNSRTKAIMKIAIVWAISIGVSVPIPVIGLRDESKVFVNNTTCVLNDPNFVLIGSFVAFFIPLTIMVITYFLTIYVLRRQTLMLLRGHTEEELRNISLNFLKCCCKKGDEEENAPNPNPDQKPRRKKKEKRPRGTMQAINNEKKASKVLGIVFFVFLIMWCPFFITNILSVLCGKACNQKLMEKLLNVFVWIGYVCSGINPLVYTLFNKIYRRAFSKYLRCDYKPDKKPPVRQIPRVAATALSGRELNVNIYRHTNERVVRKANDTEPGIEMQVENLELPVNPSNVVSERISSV
Sequence of Serotonin 2 (5-HT2) receptor (Mus musculus) (P35363 whole entry, looked up): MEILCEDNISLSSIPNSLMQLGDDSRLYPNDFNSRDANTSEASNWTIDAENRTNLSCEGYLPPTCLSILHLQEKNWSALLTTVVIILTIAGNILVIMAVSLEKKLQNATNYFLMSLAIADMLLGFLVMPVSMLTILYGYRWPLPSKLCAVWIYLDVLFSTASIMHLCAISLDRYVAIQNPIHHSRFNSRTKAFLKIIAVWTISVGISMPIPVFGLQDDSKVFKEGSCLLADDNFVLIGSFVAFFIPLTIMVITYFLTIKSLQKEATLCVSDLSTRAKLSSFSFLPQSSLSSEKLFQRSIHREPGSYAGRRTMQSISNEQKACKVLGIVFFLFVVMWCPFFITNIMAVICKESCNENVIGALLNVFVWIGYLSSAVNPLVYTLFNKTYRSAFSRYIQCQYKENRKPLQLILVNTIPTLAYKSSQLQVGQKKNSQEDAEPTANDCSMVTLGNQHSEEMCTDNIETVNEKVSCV
Sequence of Serotonin 2 (5-HT2) receptor (Mus musculus) (Q02152 whole entry, looked up): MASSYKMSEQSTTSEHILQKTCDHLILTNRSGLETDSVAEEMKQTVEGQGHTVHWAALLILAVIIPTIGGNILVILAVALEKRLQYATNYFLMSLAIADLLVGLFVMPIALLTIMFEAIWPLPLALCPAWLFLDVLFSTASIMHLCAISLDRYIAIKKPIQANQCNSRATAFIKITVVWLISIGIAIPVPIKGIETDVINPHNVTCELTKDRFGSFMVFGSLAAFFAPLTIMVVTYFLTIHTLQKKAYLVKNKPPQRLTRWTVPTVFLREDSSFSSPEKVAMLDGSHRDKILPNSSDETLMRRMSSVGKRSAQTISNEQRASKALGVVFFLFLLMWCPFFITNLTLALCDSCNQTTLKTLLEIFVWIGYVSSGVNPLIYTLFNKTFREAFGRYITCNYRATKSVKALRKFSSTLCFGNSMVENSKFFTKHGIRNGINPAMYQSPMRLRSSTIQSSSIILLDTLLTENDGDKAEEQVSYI

Structure (SMILES)	Hill coefficient [1]	IC50 [2]	Hill coefficient [3]	Ki [4]	Ki [5]	IC50 [6]	other results
O=C1CC2CCC1C(N1CCCCC1)C2c1ccccc1 (stereo not drawn)	1.2	181 µM	0.89	132 µM	274 µM	358 µM	–
O=C1CC2CCC1C(N1CCCC1)C2c1c[nH]c2ccccc12 (stereo in doubt; 9a) [listing 1 of 2 here]	–	32 µM	–	23 µM	32 µM	46 µM	–
O=C1CC2CCC1C(N1CCCC1)C2c1c[nH]c2ccccc12 (stereo in doubt; 9a) [listing 2 of 2 here]	0.9	–	–	–	–	–	Hill coefficient [7]: 0.95
O=C1CC2CCC1C(N1CCCC1)C2c1c[nH]c2ccccc12 (stereo in doubt; 9b) [listing 1 of 2 here]	–	96 µM	–	70 µM	–	53 µM	–
O=C1CC2CCC1C(N1CCCC1)C2c1c[nH]c2ccccc12 (stereo in doubt; 9b) [listing 2 of 2 here]	1	–	0.47	–	–	–	–
O=C1CC2CCC1C(N1CCCCC1)C2c1c[nH]c2ccccc12 (stereo in doubt; 10a) [listing 1 of 2 here]	–	5 µM	–	4 µM	61 µM	86 µM	–
O=C1CC2CCC1C(N1CCCCC1)C2c1c[nH]c2ccccc12 (stereo in doubt; 10a) [listing 2 of 2 here]	1	–	1.2	–	–	–	–
O=C1CC2CCC1C(N1CCCCC1)C2c1c[nH]c2ccccc12 (stereo in doubt; 10b) [listing 1 of 2 here]	–	84 µM	–	61 µM	115 µM	160 µM	–
O=C1CC2CCC1C(N1CCCCC1)C2c1c[nH]c2ccccc12 (stereo in doubt; 10b) [listing 2 of 2 here]	0.9	–	0.88	–	–	–	–
C1=CC2CCC1C(c1c[nH]c3ccccc13)C2N1CCCC1 (stereo in doubt; 12a) [listing 1 of 2 here]	–	19 µM	–	14 µM	8.5 µM	12 µM	–
C1=CC2CCC1C(c1c[nH]c3ccccc13)C2N1CCCC1 (stereo in doubt; 12a) [listing 2 of 2 here]	1	–	0.95	–	–	–	–
C1=CC2CCC1C(c1c[nH]c3ccccc13)C2N1CCCC1 (stereo in doubt; 12b) [listing 1 of 2 here]	–	24 µM	–	17 µM	–	47 µM	–
C1=CC2CCC1C(c1c[nH]c3ccccc13)C2N1CCCC1 (stereo in doubt; 12b) [listing 2 of 2 here]	0.9	–	0.61	–	–	–	–
C1=CC2CCC1C(c1c[nH]c3ccccc13)C2N1CCCCC1 (stereo in doubt; 13a) [listing 1 of 2 here]	–	10 µM	–	8 µM	13.5 µM	18 µM	–
C1=CC2CCC1C(c1c[nH]c3ccccc13)C2N1CCCCC1 (stereo in doubt; 13a) [listing 2 of 2 here]	1	–	0.93	–	–	–	–
C1=CC2CCC1C(c1c[nH]c3ccccc13)C2N1CCCCC1 (stereo in doubt; 13b) [listing 1 of 2 here]	–	13 µM	–	9 µM	–	89 µM	–
C1=CC2CCC1C(c1c[nH]c3ccccc13)C2N1CCCCC1 (stereo in doubt; 13b) [listing 2 of 2 here]	0.9	–	0.69	–	–	–	–
NCCc1c[nH]c2ccc(O)cc12 [SEROTONIN]	–	–	–	–	–	–	Hill coefficient (Mus musculus [8]): 0.75; Hill coefficient (Mus musculus [9]): 0.85
